Assay results: publication PMC6247064 (Cancer Science, 2018)
Values after ≈ are worked out from the molar mass of the structure shown. Values joined by “and” are separate entries in the source; they are usually repeats but may differ in a detail not shown here. Identical values can stand only once. Like-named read-outs stand apart in the source and are kept apart here.

Experiments:
[1] = Phase 1 study: noncompartmental plasma pharmacokinetics; format: in vivo, human; conditions: for C av,72 (average plasma concentration over 72 h): geometric mean (CV%)
How it was run: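 The test compound was given as a 1-h IV infusion at 80 or 105 mg/m2 every 14 days. Plasma levels were measured by validated LC/MS/MS and analysed noncompartmentally. C av,72 is the mean plasma concentration over 72 h after infusion. Accumulation ratio is cycle 2 day 1 AUC(0-24) divided by cycle 1 day 1 AUC(0-24). Values are geometric means.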

[2] = system: BRCA wild-type recurrent high-grade serous ovarian cancer; conditions: phase 2, 8 of 28 women, intention-to-treat population; cited from earlier work
advanced solid tumors [3] = conditions: cited from earlier work
advanced solid tumors [4] = assay: Phase 1 study: antitumor activity by RECIST version 1.1; format: in vivo, human
How it was run: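 Adults with advanced solid tumors received the test compound at 80 or 105 mg/m2 by IV infusion on day 1 of each 14-day cycle. Tumors were measured by CT or MRI and scored with RECIST 1.1. Best overall response was the best response recorded from the start of treatment until disease progression. Patients counted if they had baseline and post-baseline tumor measurements.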

Calu-6 xenograft = conditions: cited from earlier work

## COc1cccc(OCCCN)c1-c1cc(Nc2cnc(C#N)cn2)n[nH]1 [Prexasertib]
[1]; 80 mg/m^2 1-h IV infusion, Cycle 1, day 1, N 6
  C av,72 (average plasma concentration over 72 h): 23.1 (22) ng/mL
[1]; 80 mg/m^2 1-h IV infusion, Cycle 2, day 1, N 4
  C av,72 (average plasma concentration over 72 h): 24.8 (16) ng/mL
[1]; 105 mg/m^2 1-h IV infusion, Cycle 1, day 1, N 6
  C av,72 (average plasma concentration over 72 h): 30.0 (13) ng/mL
[1]; 105 mg/m^2 1-h IV infusion, Cycle 2, day 1, N 3
  C av,72 (average plasma concentration over 72 h): 31.5 (22) ng/mL
[1]; both treatment groups
  Intercycle accumulation between cycle 1 and cycle 2: no intercycle accumulation
[2]
  Partial responses: 29%
Advanced solid tumors [3]; US phase 1, 15 of 45 patients
  Best overall response of stable disease: 33%
Advanced solid tumors [3]; US phase 1, 45 patients, Two patients (SCC of the anus, SCC of the head and neck)
  Partial response: 4%
Advanced solid tumors [3]; US phase 1, administered once every 14 days
  Recommended prexasertib dose: 105 mg/m^2
Advanced solid tumors [3]; phase 1 trial in non-Japanese patients
  Patients with tumor shrinkage: 10 of 34
Advanced solid tumors [4]; 80 mg/m^2, two patients with BOR of stable disease
  Maximum tumor shrinkage from baseline, individual patients with esophageal SCC: 20% and 13%
Advanced solid tumors [4]; 80 mg/m^2 group, 2 of 6 patients
  BOR progressive disease: 33.3%
Advanced solid tumors [4]; 80 mg/m^2 group, 4 of 6 patients
  BOR stable disease: 66.7%
Advanced solid tumors [4]; 105 mg/m^2 group, 1 of 5 evaluable patients
  BOR progressive disease: 20.0%
Advanced solid tumors [4]; 105 mg/m^2 group, 4 of 5 evaluable patients
  BOR stable disease: 80.0%
Advanced solid tumors [4]; all patients
  Complete response or partial response: No patients in the study had a complete response or partial response
Advanced solid tumors [4]; patients with baseline and post-baseline tumor measurements, both doses
  Best overall response of stable disease: 8 of 11
Calu-6 xenograft; plasma concentration
  IC50 derived from the single-agent Calu-6 xenograft model: 0.0141 µg/mL (≈ 0.0386 µM)
Calu-6 xenograft; predicted from Calu-6 xenograft PK/pharmacodynamic model, monotherapy
  Median AUC(0-72) predicted to achieve the maximal tumor response: 1896 ng·h/mL
